Assay results as given in ChEMBL document CHEMBL4680165, “β-Lactams with antiproliferative and antiapoptotic activity in breast and chemoresistant colon cancer cells” (Eur J Med Chem, 2020).
Active and inactive are the calls of the source. No cut-off for these calls is given here.

Columns and labels:
MCF7 [1] = experiment: Induction of apoptosis in human MCF7 cells assessed as downregulation of Bcl-2 expression level measured after 72 hrs by Western blot analysis; type: functional, cell-based; details: dose 0.05-0.5 µM
Summary of the method: (§1)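 MCF-7 cells (1 × 10^5 per flask) were treated at 0.05, 0.1 and 0.5 µM for 48 and 72 h; vehicle was 0.1% v/v ethanol. Lysis was in RIPA buffer with protease and phosphatase inhibitors. Equal protein (BCA) was run on 12% SDS-PAGE and blotted for Mcl-1, Bcl-2 and survivin, with GAPDH as loading control and ECL detection. Three independent experiments.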

HT-29 [2] = experiment: Induction of apoptosis in human HT29 cells assessed as necrotic cells at 1 uM after 48 hrs by Annexin V-FITC and propidium iodide staining based flow cytometry (reference value: 3 %); type: functional
Summary of the method: (§2)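 HT-29 cells were treated at 1 µM for 24, 48 and 72 h against an untreated control. Cells were stained with Annexin V in binding buffer (HEPES pH 7.4, NaCl, CaCl2) for 30 min on ice in the dark, washed, resuspended in PI-containing buffer and read at once by flow cytometry. Quadrants: early apoptotic, late apoptotic, necrotic (Annexin V−/PI+).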

HT-29 [3] = experiment: Induction of apoptosis in human HT29 cells assessed as cell apoptosis at 1 uM after 24 hrs by Annexin V-FITC and propidium iodide staining based flow cytometry; type: functional; summary of the method: as §2
MCF7 [4] = experiment: Induction of apoptosis in human MCF7 cells assessed as total apoptotic cells at 0.01 uM after 48 hrs by Annexin V-FITC and propidium iodide staining based flow cytometry (reference value: 10 %); type: functional
Summary of the method: (§3)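 MCF-7 cells were seeded at 1 × 10^5 cells/mL and treated for 48 h at 0.01, 0.1 and 1 µM; vehicle was 0.1% v/v ethanol. Annexin V staining was done on ice in the dark for 30 min in HEPES/NaCl/CaCl2 binding buffer, followed by PI. Flow cytometry scored early apoptotic (Annexin V+/PI−) and late apoptotic (Annexin V+/PI+) cells; total apoptotic is Annexin V-positive cells.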

MCF7 [5] = experiment: Induction of apoptosis in human MCF7 cells assessed as downregulation of survivin expression level at 0.05 to 0.5 uM after 48 to 72 hrs by Western blot analysis; type: functional, cell-based; details: dose 0.05-0.5 µM, time 48-72 hrs; summary of the method: as §1
MCF7 [6] = experiment: Cell cycle arrest in human MCF7 cells assessed as accumulation at G2/M phase at 1 uM by PI staining based flow cytometry analysis; type: functional; details: TDE = time-dependent effect
Summary of the method: (§4)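 Cells (1 × 10^5/well) were treated at 1 µM for 24, 48 and 72 h; vehicle was 0.1% v/v ethanol. Cells were trypsinised, fixed in ice-cold 70% ethanol overnight at −20 °C, then stained with PI (50 µg/mL) plus DNase-free RNase A (50 µg/mL) at 37 °C for 30 min. DNA content of 10,000 cells per group was read by flow cytometry at 488 nm.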

HT-29 [7] = experiment: Cell cycle arrest in human HT-29 cells assessed as accumulation at G2/M phase at 1 uM measured after 48 hrs by PI staining based flow cytometry analysis (reference value: 11 %); type: functional; summary of the method: as §4
HT-29 [8] = experiment: Induction of apoptosis in human HT29 cells assessed as necrotic cells at 1 uM after 24 hrs by Annexin V-FITC and propidium iodide staining based flow cytometry (reference value: 3 %); type: functional; summary of the method: as §2
HT-29 [9] = experiment: Induction of apoptosis in human HT29 cells assessed as necrotic cells at 1 uM after 72 hrs by Annexin V-FITC and propidium iodide staining based flow cytometry (reference value: 3 %); type: functional; summary of the method: as §2
MCF7 [10] = experiment: Induction of apoptosis in human MCF7 cells assessed as total apoptotic cells at 0.1 uM after 48 hrs by Annexin V-FITC and propidium iodide staining based flow cytometry (reference value: 10 %); type: functional; summary of the method: as §3
Tubulin (Homo sapiens) = Tubulin (Homo sapiens) (UniProt P68371+Q9H4B7+P0DPH7+P68366+Q13509+Q71U36+P04350+Q3ZCM7+P07437+P68363+Q9BQE3+Q6PEY2+Q13885+Q9BVA1+Q9BUF5); experiment: Induction of microtubule depolymerization in human MCF7 cells at 10 to 100 nM after 16 hrs by immunofluorescence staining based confocal microscopic analysis; type: cell-based; details: dose 10-100 nM
Summary of the method: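 MCF-7 cells seeded 1 × 10^5 cells/mL on chamber slides, exposed 16 h to vehicle [1% ethanol (v/v)] or test agent (0.01, 0.05, 0.1 µM). Fixed in 4% paraformaldehyde, permeabilised in 0.5% Triton X-100, blocked in 5% BSA, then stained with anti-α-tubulin-FITC (DM1A) 2 h rt, Alexa Fluor 488 1 h, DAPI mount. Confocal imaging; three independent experiments.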

HT-29 [11] = experiment: Antiangiogenic activity in human HT-29 cells assessed as increase in IL-1RA secretion at 5 uM after 24 hrs by ELISA; type: functional, cell-based
Summary of the method: (§5)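 HT-29 cells at 5 x 10^4 per well, cultured 24 h and then exposed to 5 µM compound. Conditioned medium collected on ice and stored at -80 °C. Cytokines and angiogenic, vascular-injury and chemokine factors measured by multiplex panels with overnight supernatant incubation (Angiogenesis Panel 1 and Vascular Injury Panel 2 same day). Medium undiluted except 1:4 for Vascular Injury Panel 2. Secretion normalised to lysate protein by BCA.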

HT-29 [12] = experiment: Cell cycle arrest in human HT-29 cells assessed as accumulation at G2/M phase at 1 uM measured after 72 hrs by PI staining based flow cytometry analysis (reference value: 11 %); type: functional; summary of the method: as §4
MCF7 [13] = experiment: Cell cycle arrest in human MCF7 cells assessed as accumulation at G2/M phase at 1 uM measured after 72 hrs by PI staining based flow cytometry analysis (reference value: 24 %); type: functional; summary of the method: as §4
HT-29 [14] = experiment: Induction of apoptosis in human HT29 cells assessed as cell apoptosis at 1 uM after 48 hrs by Annexin V-FITC and propidium iodide staining based flow cytometry; type: functional; summary of the method: as §2
HT-29 [15] = experiment: Cell cycle arrest in human HT-29 cells assessed as accumulation at G2/M phase at 1 uM measured after 24 hrs by PI staining based flow cytometry analysis (reference value: 11 %); type: functional; summary of the method: as §4
MCF7 [16] = experiment: Induction of apoptosis in human MCF7 cells assessed as early apoptotic cells after 48 hrs by Annexin V-FITC and propidium iodide staining based flow cytometry; type: functional, cell-based; details: dose 10-1000 nM; summary of the method: as §3
[17] = target: UDP-glucuronosyltransferases (UGTs) (Homo sapiens, UniProt O60656+O75310+O75795+P06133+P0DTE4+P0DTE5+P16662+P19224+P22309+P22310+P35503+P35504+P36537+P54855+Q6UWM9+Q9BY64+Q9HAW7+Q9HAW8+Q9HAW9); experiment: Metabolic stability in human liver microsomes assessed as UGT-mediated N-glucuronidation by measuring half life at 3 uM measured up to 45 mins by LC-MS/MS analysis; type: ADME; details: liver microsomes
Summary of the method: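 Pooled human liver microsomes (0.5 mg/mL protein final) with alamethicin (25 µg/mg) in 0.1 M phosphate pH 7.4, compound 3 µM final (0.25% DMSO), preincubated 37 °C. Reaction started with UDPGA (1 mM final). Sampled at 0, 5, 15, 30, 45 min into methanol, analysed by LC-MS/MS. Minus-UDPGA control run 45 min. Single incubations; t½ and CLint taken from the elimination rate constant.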

HT-29 [18] = experiment: Antiangiogenic activity in human HT29 cells assessed as reduction in IL-1beta secretion at 5 uM after 24 hrs by ELISA; type: functional, cell-based; summary of the method: as §5

Activity (Tubulin (Homo sapiens)): Active
half-life at 3 µM [17]: 98 min
SMILES: COc1ccc([C@H]2[C@H](O)C(=O)N2c2cc(OC)c(OC)c(OC)c2)cc1F
Activity (MCF7 [1]): Dose-dependent effect
Activity (HT-29 [2]): 11%
Activity (HT-29 [3]): 21%
Activity (MCF7 [4]): 13%
Activity (MCF7 [5]): Active
Activity (MCF7 [6]): Tde
Activity (HT-29 [7]): 57%
Activity (HT-29 [8]): 8%
Activity (HT-29 [9]): 22%
Activity (MCF7 [10]): 20%
Activity (HT-29 [11]): Active
Activity (HT-29 [12]): 64%
Activity (MCF7 [13]): 60%
Activity (HT-29 [14]): 25%
Activity (HT-29 [15]): 52%
Activity (MCF7 [16]): Dose-dependent effect
Activity (HT-29 [18]): inactive
